Activity calls are given as the source filed them. The rule behind the calls is not given here.
Assays:
Plasma kallikrein [1] = biological target: Plasma kallikrein (Homo sapiens, UniProt P03952); experiment: Inhibition of human plasma kallikrein using fluorogenic H-Pro-Phe-Arg-AMC peptide as substrate preincubated for 15 mins followed by substrate addition measured by fluorescence-based assay; conditions: read-out: Ki(app)
Plasma kallikrein [2] = biological target: Plasma kallikrein (Rattus norvegicus, UniProt P14272); experiment: Inhibition of recombinant Sprague-Dawley rat plasma kallikrein using fluorogenic H-Pro-Phe-Arg-AMC peptide as substrate preincubated for 15 mins followed by substrate addition measured by fluorescence-based assay; conditions: read-out: Ki(app)
Plasma kallikrein (Rattus norvegicus, UniProt P14272), sequence (P14272 20-390 limits assumed): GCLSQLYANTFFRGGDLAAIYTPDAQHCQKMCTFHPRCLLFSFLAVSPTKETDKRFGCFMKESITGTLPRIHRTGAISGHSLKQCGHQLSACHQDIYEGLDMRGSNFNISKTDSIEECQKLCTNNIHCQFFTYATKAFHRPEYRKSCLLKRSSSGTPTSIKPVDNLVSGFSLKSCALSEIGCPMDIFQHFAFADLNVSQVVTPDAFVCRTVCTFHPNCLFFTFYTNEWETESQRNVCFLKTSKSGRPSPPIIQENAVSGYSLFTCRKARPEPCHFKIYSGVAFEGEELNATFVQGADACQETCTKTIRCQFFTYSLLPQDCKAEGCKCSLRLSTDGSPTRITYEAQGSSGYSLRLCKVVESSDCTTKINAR
Plasma kallikrein (Rattus norvegicus, UniProt P14272), sequence (P14272 391-638 limits assumed): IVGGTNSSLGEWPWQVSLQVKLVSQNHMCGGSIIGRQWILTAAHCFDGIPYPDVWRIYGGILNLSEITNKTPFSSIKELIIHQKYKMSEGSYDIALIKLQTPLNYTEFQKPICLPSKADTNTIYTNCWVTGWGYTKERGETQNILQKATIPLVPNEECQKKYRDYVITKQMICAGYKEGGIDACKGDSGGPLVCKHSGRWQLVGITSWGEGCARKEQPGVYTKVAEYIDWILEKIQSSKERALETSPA

(UniProt A0A8D1M4K5) = experiment: Inhibition of pig plasma kallikrein using fluorogenic H-Pro-Phe-Arg-AMC peptide as substrate preincubated for 15 mins followed by substrate addition measured by fluorescence-based assay; parameters: species or system Sus scrofa; conditions: read-out: Ki(app)
Prothrombin = Prothrombin (Homo sapiens, UniProt P00734); experiment: Inhibition of recombinant human alpha thrombin using fluorogenic peptide as substrate by fluorescence based assay
How it was run: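 Panel of human serine proteases. Substrates and assay conditions followed each supplier's recommendations. Peptides were first screened at 50 μM. Where inhibition was detectable, hydrolytic activity was measured across a range of peptide concentrations. Ki was obtained by fitting to the tight-binding inhibitor rate equation.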

[3] = biological target: T1, Complement C1s subcomponent (Homo sapiens, UniProt P09871); experiment: Inhibition of recombinant human C-terminal 6His-tagged complement component C1s (1 to 688 residues) expressed in mouse NS0 cells using fluorogenic Z-Lys-SBzl peptide as substrate after 5 mins by fluorescence based assay
T1 sequence (P09871 whole entry): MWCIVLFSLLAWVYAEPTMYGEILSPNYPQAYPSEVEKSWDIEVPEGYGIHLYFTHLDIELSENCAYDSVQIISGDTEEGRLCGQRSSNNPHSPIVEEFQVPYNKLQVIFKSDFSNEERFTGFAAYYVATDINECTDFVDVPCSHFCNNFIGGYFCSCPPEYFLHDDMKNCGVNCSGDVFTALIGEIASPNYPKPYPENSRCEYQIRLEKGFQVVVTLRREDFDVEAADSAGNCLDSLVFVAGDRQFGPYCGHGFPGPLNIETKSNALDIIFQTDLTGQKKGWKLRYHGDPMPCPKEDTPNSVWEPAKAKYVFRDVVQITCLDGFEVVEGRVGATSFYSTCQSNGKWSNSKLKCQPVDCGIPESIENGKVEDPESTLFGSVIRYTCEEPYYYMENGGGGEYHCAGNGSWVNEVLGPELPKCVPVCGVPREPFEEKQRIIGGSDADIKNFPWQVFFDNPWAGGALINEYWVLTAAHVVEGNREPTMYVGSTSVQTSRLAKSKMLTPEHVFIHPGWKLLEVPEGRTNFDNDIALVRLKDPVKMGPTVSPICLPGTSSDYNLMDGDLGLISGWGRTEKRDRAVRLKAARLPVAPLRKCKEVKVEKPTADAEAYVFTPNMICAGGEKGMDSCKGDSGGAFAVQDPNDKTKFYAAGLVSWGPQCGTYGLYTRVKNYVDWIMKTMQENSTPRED
How it was run: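 Human serine proteases were assayed with substrates and conditions set by each supplier's recommendations. Peptides were first screened at 50 μM. Where inhibition was detected, Ki was determined from activity across peptide concentrations using a tight-binding rate equation.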

[4] = Drug level in New Zealand white rabbit contralateral eye vitreous humor at 2 mg/ml, administered via ivt injection by LC-MS/MS analysis; format: ADME, tissue-based, Oryctolagus cuniculus; conditions: in vivo, topical_or_ocular
Plasma kallikrein [5] = biological target: Plasma kallikrein (Mus musculus, UniProt P26262)
Plasma kallikrein (Mus musculus, UniProt P26262), sequence (P26262 20-390 limits assumed): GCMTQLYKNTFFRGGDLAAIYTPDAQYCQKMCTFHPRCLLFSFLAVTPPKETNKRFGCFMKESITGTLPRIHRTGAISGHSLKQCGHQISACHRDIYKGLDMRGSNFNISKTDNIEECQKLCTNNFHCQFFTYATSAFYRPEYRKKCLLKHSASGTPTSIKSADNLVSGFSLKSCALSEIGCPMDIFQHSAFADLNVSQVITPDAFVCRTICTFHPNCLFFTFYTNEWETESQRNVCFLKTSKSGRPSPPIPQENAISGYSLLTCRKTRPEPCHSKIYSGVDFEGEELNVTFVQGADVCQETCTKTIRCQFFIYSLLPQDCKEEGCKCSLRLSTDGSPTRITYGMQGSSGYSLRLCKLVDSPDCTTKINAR
Plasma kallikrein (Mus musculus, UniProt P26262), sequence (P26262 391-638 limits assumed): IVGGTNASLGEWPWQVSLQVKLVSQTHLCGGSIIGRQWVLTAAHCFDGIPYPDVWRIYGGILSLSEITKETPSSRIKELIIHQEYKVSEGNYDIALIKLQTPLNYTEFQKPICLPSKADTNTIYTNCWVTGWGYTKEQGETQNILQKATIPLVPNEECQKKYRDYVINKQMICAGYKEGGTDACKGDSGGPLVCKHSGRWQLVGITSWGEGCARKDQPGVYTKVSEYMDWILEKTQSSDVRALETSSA

[6] = Half life in rat plasma at 4 uM measured up to 24 hrs by LC-MS/MS analysis; format: ADME, cell-free
How it was run: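 Peptide from a 0.16 mM DMSO stock was added to human, rat or mouse plasma (final 4 μM) or to homogenized human vitreous (final 1 μM), with internal standard. Samples were incubated at 37 °C for up to 24 h and extracted with water/acetonitrile/methanol 1:3:3.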

[7] = Drug level in New Zealand white rabbit ipsialateral eye vitreous humor at 2 mg/ml, administered via ivt injection at early time point measured up to 100 hrs by LC-MS/MS analysis; format: ADME, tissue-based, Oryctolagus cuniculus; conditions: ipsilateral eye vitreous humor, topical or ocular, read-out: Drug uptake
How it was run: (§1)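 Male New Zealand White rabbits (10 weeks old, ~2 kg) received one 50 μL intravitreal injection per eye of peptide at 2 mg/mL in 50 mM sodium phosphate, pH 7.2. Animals were sacrificed at 15 min, 1, 4, 8, 24, 48 and 96 h (3 per time point). Whole vitreous was homogenized, clarified, 0.2 μm filtered and assayed by LC-MS/MS, with a lower limit of detection of 1 ng/mL in vitreous.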

[8] = Drug level in New Zealand white rabbit ipsialateral eye vitreous humor at 2 mg/ml, administered via ivt injection at late time point measured up to 100 hrs by LC-MS/MS analysis; format: ADME, tissue-based, Oryctolagus cuniculus; conditions: ipsilateral eye vitreous humor, topical or ocular, read-out: Drug uptake; how it was run: as §1
Cynomolgus monkey = experiment: Toxicity in cynomolgus monkey at 1.25 ug administered as systemic dose; parameters: species or system Macaca fascicularis; conditions: in vivo
[9] = Aqueous solubility of the compound in buffer; format: physicochemical
Plasma = experiment: Anti-coagulating activity in factor 8-deficient human plasma assessed as increase in coagulation time at 10 uM by aPTT assay; format: functional
How it was run: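 Clotting time measured on a coagulation analyzer using actin FS, 0.025 M CaCl2, FVIII-deficient human plasma and Owren's Veronal Buffer pH 7.35, run per the manufacturer's instructions. Peptide tested from zero (vehicle) up to 10 μM. Each point is the mean ± SD of triplicates.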

Rattus norvegicus [10] = experiment: Antiinflammatory activity in Sprague-Dawley rat carrageenan-induced paw edema model assessed as inhibition of paw edema AUC (0 to 2 hrs) at 10 to 30 mg/kg, ip pretreated for 15 mins followed by carrageenan challenge; format: functional, organism-based
How it was run: (§2)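 Male Sprague-Dawley rats received peptide IP (30, 10 or 3 mg/kg), or indomethacin IP at 5 mg/kg, 15 min before subplantar carrageenan. Paw volume was followed over time against a vehicle group.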

Rattus norvegicus [11] = experiment: Antiinflammatory activity in Sprague-Dawley rat assessed as inhibition carrageenan-induced paw edema at 30 mg/kg, ip pretreated for 15 mins followed by carrageenan challenge measured at 1 hr post carrageenan challenge; format: functional; how it was run: as §2
Rattus norvegicus [12] = experiment: Antiinflammatory activity in Sprague-Dawley rat assessed as inhibition carrageenan-induced paw edema at 30 mg/kg, ip pretreated for 15 mins followed by carrageenan challenge measured at 2 hrs post carrageenan challenge; format: functional; how it was run: as §2
Rattus norvegicus [13] = experiment: Antiinflammatory activity in Sprague-Dawley rat assessed as inhibition carrageenan-induced paw edema at 30 mg/kg, ip pretreated for 15 mins followed by carrageenan challenge measured at 6 hrs post carrageenan challenge; format: functional; how it was run: as §2
Mus musculus = experiment: Antidiabetic activity in STZ-induced diabetic C57BL/6J mouse model assessed as reduction in retinal vascular permeability at 100 ug administered 4 times via ivt measured at 8 weeks post diabetes onset relative to control; format: functional
How it was run: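 Diabetes was induced with STZ in male C57BL/6J mice. Peptide was given as repeated intravitreal injections (4 × 100 μg). Retinal permeability was read as FITC-BSA extravasation 8 weeks after diabetes onset and compared with vehicle-treated diabetic mice. The anti-VEGFR2 antibody DC101 (6.2 μg/eye, single dose) served as positive control.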

Rattus norvegicus [14] = experiment: Antiinflammatory activity in ip dosed Sprague-Dawley rat carrageenan-induced paw edema model assessed as inhibition of edema pretreated for 15 mins followed by carrageenan challenge measured up to 6 hrs; format: functional, organism-based; how it was run: as §2

Plasma kallikrein (Homo sapiens, UniProt P03952), sequence (P03952 20-390 limits assumed): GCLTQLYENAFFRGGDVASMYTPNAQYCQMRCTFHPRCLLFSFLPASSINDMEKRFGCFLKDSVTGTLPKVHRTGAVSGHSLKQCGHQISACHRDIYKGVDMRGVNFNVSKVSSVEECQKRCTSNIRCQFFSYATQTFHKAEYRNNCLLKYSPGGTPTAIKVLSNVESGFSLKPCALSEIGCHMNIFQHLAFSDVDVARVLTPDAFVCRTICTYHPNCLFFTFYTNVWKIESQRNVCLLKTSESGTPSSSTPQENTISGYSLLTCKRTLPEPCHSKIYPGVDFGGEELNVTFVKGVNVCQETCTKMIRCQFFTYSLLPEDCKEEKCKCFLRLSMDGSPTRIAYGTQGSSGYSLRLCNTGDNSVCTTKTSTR
Plasma kallikrein (Homo sapiens, UniProt P03952), sequence (P03952 391-638 limits assumed): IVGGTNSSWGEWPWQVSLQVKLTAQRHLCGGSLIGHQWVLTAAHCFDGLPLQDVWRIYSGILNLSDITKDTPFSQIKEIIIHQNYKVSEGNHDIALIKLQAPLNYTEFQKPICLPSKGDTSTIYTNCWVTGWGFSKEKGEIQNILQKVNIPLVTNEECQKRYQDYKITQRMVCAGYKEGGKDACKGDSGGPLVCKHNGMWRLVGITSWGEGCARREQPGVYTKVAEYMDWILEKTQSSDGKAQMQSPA

With `CC[C@H](C)[C@@H]1NC(=O)[C@H](CC(=O)O)NC(=O)[C@@H]2CCCN2C(=O)[C@H](Cc2ccc(O)cc2)NC(=O)[C@H](Cc2ccc(O)cc2)NC(=O)[C@H](C(C)C)NC(=O)[C@@H]2CSCc3cc(cc(c3)CSC[C@@H](C(=O)N[C@@H](C)C(=O)N(C)CC(=O)N(C)CC(=O)N(C)CC(=O)N[C@H](CCCNC(=N)N)C(=O)N[C@H](CCCNC(=N)N)C(=O)O)NC1=O)CSC[C@H](NC(C)=O)C(=O)N[C@@H](CO)C(=O)N[C@@H](Cc1ccccc1)C(=O)N1CCC1C(=O)N[C@@H](Cc1ccc(O)cc1)C(=O)N[C@@H](CCCCNC(=N)N)C(=O)N2` (some centres not stated) the Ki (Plasma kallikrein [1]) was 0.25 nM, the Ki (Plasma kallikrein [2]) was 5.5 nM and the Ki ((UniProt A0A8D1M4K5)) was 300 nM. The Ki (Prothrombin) was > 50000 nM, the Ki [3] was > 50000 nM and the Drug uptake [4] was 1 ng/mL. It also gave a Ki (Plasma kallikrein [5]) of 45 nM.
With `CC(=O)N[C@H]1CSCc2cc3cc(c2)CSC[C@H](NC(=O)[C@H](CCCCNC(=N)N)NC(=O)[C@H](Cc2ccc(O)cc2)NC(=O)[C@@H]2CCN2C(=O)[C@H](Cc2ccccc2)NC(=O)[C@H](CO)NC1=O)C(=O)N[C@@H](C)CN[C@@H](Cc1cnc[nH]1)C(=O)N[C@@H](CCC(N)=O)C(=O)N[C@@H](CC(=O)O)C(=O)N[C@@H](CC(C)C)C(=O)N[C@H](C(=O)O)CSC3` the half-life at 4 µM [6] was > 24 h, the concentration at 100 h [7] was 45 µM and the concentration at 100 h [8] was 8 µM. For the same compound, the Activity (Cynomolgus monkey) was “Non-Toxic”.
With `CC(=O)N[C@H]1CSCc2cc3cc(c2)CSC[C@H](C(=O)N[C@@H](C)C(=O)N(C)CC(=O)N(C)CC(=O)N(C)CC(=O)N[C@H](CCCNC(=N)N)C(=O)N[C@H](CCCNC(=N)N)C(=O)O)NC(=O)[C@H](CC(C)C)NC(=O)[C@@H]2CCCN2C(=O)[C@H](C)NC(=O)[C@H](CC(=O)O)NC(=O)[C@H](Cc2c[nH]c4ccccc24)NC(=O)[C@@H]2CCCN2C(=O)[C@H](CSC3)NC(=O)[C@H](Cc2c[nH]c3ccccc23)NC(=O)[C@@H]2CCCN2C(=O)[C@H](CC(N)=O)NC(=O)[C@H](Cc2c[nH]c3ccccc23)NC(=O)[C@H]([C@@H](C)O)NC(=O)[C@H](CC(N)=O)NC1=O` the solubility [9] was “Soluble”, the half-life at 4 µM [6] was > 24 h and the Ki (Prothrombin) was > 50000 nM. For the same compound, the Ki [3] was > 50000 nM, the Activity (Plasma) was < 5% and the inhibition (Rattus norvegicus [10]) was “Active”. It also gave an inhibition in vivo at 30 mg/kg (Rattus norvegicus [11]) of 71%, an inhibition in vivo at 30 mg/kg (Rattus norvegicus [12]) of 59% and an inhibition in vivo at 30 mg/kg (Rattus norvegicus [13]) of 64%. The “inhibition (INH)” value (Mus musculus) was 36% and the inhibition (Rattus norvegicus [14]) was “Dose-dependent effect”.
